Assay results: ChEMBL document CHEMBL4689842, “EUbOPEN Chemogenomics Library wave 1” (2021)
Values joined by “and” are separate entries in the source; they are usually repeats but may differ in a detail not shown here. Equal entries are not always repeated.

System: HEK-293T
Test: Multiplex assay against HEK293T;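 on Population Tubulin-Different-Phenotype (%): share of the cells with healthy nuclei that show this phenotype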
Assay type: toxicity, cell-based
Settings: human
In short: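 Cells stained live at seeding with Hoechst33342, BioTracker Green Microtubule Cytoskeleton Dye, MitoTracker Red and Annexin V Alexa Fluor 680 were imaged on a CQ1 microscope at 37°C and 5% CO2 after compound addition. Their classification by CellPathfinder machine-learning gating ran from Hoechst high-intensity objects versus normal cells, to healthy, pyknosed or fragmented nuclei among normal cells, to mitotic or apoptotic among pyknosed cells. Tubulin, mitochondrial-mass and membrane-permeability phenotypes are per cents of healthy-nucleus cells.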

[1] = 12 h, 1 µM, compound concentration 1 uM, replicate 1
[2] = 12 h, 1 µM, compound concentration 1 uM, replicate 2
[3] = 12 h, 10 µM, compound concentration 10 uM, replicate 1
[4] = 12 h, 10 µM, compound concentration 10 uM, replicate 2
[5] = 24 h, 1 µM, compound concentration 1 uM, replicate 1
[6] = 24 h, 1 µM, compound concentration 1 uM, replicate 2
[7] = 24 h, 10 µM, compound concentration 10 uM, replicate 1
[8] = 24 h, 10 µM, compound concentration 10 uM, replicate 2

C=CC(=O)Nc1cccc(Oc2nc(Nc3ccc(N4CCN(C)CC4)cc3OC)ncc2Cl)c1
Population Apoptotic (%) [1]: 22% | Population Fragmented Nuclei (%) [1]: 21% | Population Healthy Nuclei (%) [1]: 27% | Population Hoechst High Intensity Objects (%) [1]: 18% | Population Membrane Permeable-Phenotype (%) [1]: 13% | Population Mitochondria Different-Phenotype (%) [1]: 25% | Population Mitotic Cells (%) [1]: 77% | Population Normal (%) [1]: 81% | Population Pyknosed Nuclei (%) [1]: 50% | Population Tubulin-Different-Phenotype (%) [1]: 77% | Total Cell Count [1]: 425 | Population Apoptotic (%) [2]: 11% | Population Fragmented Nuclei (%) [2]: 4% | Population Healthy Nuclei (%) [2]: 70% | Population Hoechst High Intensity Objects (%) [2]: 7% | Population Membrane Permeable-Phenotype (%) [2]: 11% | Population Mitochondria Different-Phenotype (%) [2]: 54% | Population Mitotic Cells (%) [2]: 88% | Population Normal (%) [2]: 92% | Population Pyknosed Nuclei (%) [2]: 25% | Population Tubulin-Different-Phenotype (%) [2]: 98% | Total Cell Count [2]: 1025 | Population Apoptotic (%) [3]: 16% | Population Fragmented Nuclei (%) [3]: 10% | Population Healthy Nuclei (%) [3]: 70% | Population Hoechst High Intensity Objects (%) [3]: 12% | Population Membrane Permeable-Phenotype (%) [3]: 3% | Population Mitochondria Different-Phenotype (%) [3]: 8% | Population Mitotic Cells (%) [3]: 83% | Population Normal (%) [3]: 87% | Population Pyknosed Nuclei (%) [3]: 18% | Population Tubulin-Different-Phenotype (%) [3]: 18% | Total Cell Count [3]: 722 | Population Apoptotic (%) [4]: 8% | Population Fragmented Nuclei (%) [4]: 7% | Population Healthy Nuclei (%) [4]: 86% | Population Hoechst High Intensity Objects (%) [4]: 3% | Population Membrane Permeable-Phenotype (%) [4]: 4% | Population Mitochondria Different-Phenotype (%) [4]: 15% | Population Mitotic Cells (%) [4]: 91% | Population Normal (%) [4]: 96% | Population Pyknosed Nuclei (%) [4]: 6% | Population Tubulin-Different-Phenotype (%) [4]: 16% | Total Cell Count [4]: 1384 | Population Apoptotic (%) [5]: 36% | Population Fragmented Nuclei (%) [5]: 23% | Population Healthy Nuclei (%) [5]: 33% | Population Hoechst High Intensity Objects (%) [5]: 16% | Population Membrane Permeable-Phenotype (%) [5]: 10% | Population Mitochondria Different-Phenotype (%) [5]: 49% | Population Mitotic Cells (%) [5]: 63% | Population Normal (%) [5]: 83% | Population Pyknosed Nuclei (%) [5]: 43% | Population Tubulin-Different-Phenotype (%) [5]: 78% | Total Cell Count [5]: 379 | Population Apoptotic (%) [6]: 13% | Population Fragmented Nuclei (%) [6]: 8% | Population Healthy Nuclei (%) [6]: 76% | Population Hoechst High Intensity Objects (%) [6]: 7% | Population Mitochondria Different-Phenotype (%) [6]: 36% | Population Mitotic Cells (%) [6]: 86% | Population Normal (%) [6]: 92% | Population Pyknosed Nuclei (%) [6]: 14% | Population Tubulin-Different-Phenotype (%) [6]: 89% | Total Cell Count [6]: 1188 | Population Apoptotic (%) [7]: 8% | Population Fragmented Nuclei (%) [7]: 11% | Population Healthy Nuclei (%) [7]: 79% | Population Hoechst High Intensity Objects (%) [7]: 8% | Population Membrane Permeable-Phenotype (%) [7]: 11% | Population Mitochondria Different-Phenotype (%) [7]: 5% | Population Mitotic Cells (%) [7]: 92% | Population Normal (%) [7]: 91% | Population Pyknosed Nuclei (%) [7]: 8% | Population Tubulin-Different-Phenotype (%) [7]: 23% | Total Cell Count [7]: 923 | Population Apoptotic (%) [8]: 2% | Population Fragmented Nuclei (%) [8]: 18% | Population Healthy Nuclei (%) [8]: 78% | Population Hoechst High Intensity Objects (%) [8]: 2% | Population Membrane Permeable-Phenotype (%) [8]: 7% | Population Mitochondria Different-Phenotype (%) [8]: 2% | Population Mitotic Cells (%) [8]: 97% | Population Normal (%) [8]: 97% | Population Pyknosed Nuclei (%) [8]: 3% | Population Tubulin-Different-Phenotype (%) [8]: 12% | Total Cell Count [8]: 2281

CN(c1ccccc1CNc1nc(Nc2ccc3c(c2)CC(=O)N3)ncc1C(F)(F)F)S(C)(=O)=O
Population Apoptotic (%) [3]: 20% and 22% | Population Fragmented Nuclei (%) [3]: 24% and 17% | Population Healthy Nuclei (%) [3]: 40% and 71% | Population Hoechst High Intensity Objects (%) [3]: 21% and 10% | Population Membrane Permeable-Phenotype (%) [3]: 10% | Population Mitotic Cells (%) [3]: 80% and 77% | Population Normal (%) [3]: 78% and 89% | Population Pyknosed Nuclei (%) [3]: 35% | Total Cell Count [3]: 538 and 612 | Population Apoptotic (%) [4]: 17% | Population Fragmented Nuclei (%) [4]: 3% and 5% | Population Healthy Nuclei (%) [4]: 85% and 90% | Population Membrane Permeable-Phenotype (%) [4]: 5% and 1% | Population Mitochondria Different-Phenotype (%) [4]: 37% | Population Mitotic Cells (%) [4]: 82% | Population Normal (%) [4]: 92% and 97% | Population Pyknosed Nuclei (%) [4]: 10% and 4% | Total Cell Count [4]: 896 and 1228 | Population Apoptotic (%) [7]: 23% and 26% | Population Fragmented Nuclei (%) [7]: 24% and 15% | Population Healthy Nuclei (%) [7]: 40% and 78% | Population Hoechst High Intensity Objects (%) [7]: 17% and 10% | Population Membrane Permeable-Phenotype (%) [7]: 4% and 9% | Population Mitotic Cells (%) [7]: 76% and 73% | Population Normal (%) [7]: 82% and 89% | Total Cell Count [7]: 531 and 582 | Population Apoptotic (%) [8]: 17% and 15% | Population Healthy Nuclei (%) [8]: 83% | Population Hoechst High Intensity Objects (%) [8]: 8% and 4% | Population Membrane Permeable-Phenotype (%) [8]: 3% and 2% | Population Mitochondria Different-Phenotype (%) [8]: 41% | Population Mitotic Cells (%) [8]: 82% and 84% | Population Normal (%) [8]: 91% and 95% | Total Cell Count [8]: 898 and 1570

CNC(=O)Nc1ccc2c(c1)[C@@]1(CC2)OC(=O)N(CC(=O)N(Cc2ccc(F)cc2)[C@@H](C)C(F)(F)F)C1=O [A-486]
Population Apoptotic (%) [1]: 25% | Population Fragmented Nuclei (%) [1]: 17% | Population Healthy Nuclei (%) [1]: 47% | Population Hoechst High Intensity Objects (%) [1]: 15% | Population Membrane Permeable-Phenotype (%) [1]: 17% | Population Mitochondria Different-Phenotype (%) [1]: 15% | Population Mitotic Cells (%) [1]: 74% | Population Normal (%) [1]: 84% | Population Pyknosed Nuclei (%) [1]: 35% | Population Tubulin-Different-Phenotype (%) [1]: 48% | Total Cell Count [1]: 632 | Population Apoptotic (%) [2]: 12% | Population Fragmented Nuclei (%) [2]: 4% | Population Healthy Nuclei (%) [2]: 82% | Population Hoechst High Intensity Objects (%) [2]: 2% | Population Membrane Permeable-Phenotype (%) [2]: 29% | Population Mitochondria Different-Phenotype (%) [2]: 21% | Population Mitotic Cells (%) [2]: 87% | Population Normal (%) [2]: 97% | Population Pyknosed Nuclei (%) [2]: 13% | Population Tubulin-Different-Phenotype (%) [2]: 88% | Total Cell Count [2]: 1325 | Population Apoptotic (%) [3]: 14% | Population Fragmented Nuclei (%) [3]: 20% | Population Healthy Nuclei (%) [3]: 57% | Population Hoechst High Intensity Objects (%) [3]: 17% | Population Membrane Permeable-Phenotype (%) [3]: 7% | Population Mitochondria Different-Phenotype (%) [3]: 6% | Population Mitotic Cells (%) [3]: 85% | Population Normal (%) [3]: 82% | Population Pyknosed Nuclei (%) [3]: 22% | Population Tubulin-Different-Phenotype (%) [3]: 4% | Total Cell Count [3]: 510 | Population Apoptotic (%) [4]: 5% | Population Fragmented Nuclei (%) [4]: 9% | Population Healthy Nuclei (%) [4]: 85% | Population Hoechst High Intensity Objects (%) [4]: 1% | Population Membrane Permeable-Phenotype (%) [4]: 2% | Population Mitochondria Different-Phenotype (%) [4]: 8% | Population Mitotic Cells (%) [4]: 95% | Population Normal (%) [4]: 98% | Population Pyknosed Nuclei (%) [4]: 4% | Population Tubulin-Different-Phenotype (%) [4]: 13% | Total Cell Count [4]: 1787 | Population Apoptotic (%) [5]: 24% | Population Fragmented Nuclei (%) [5]: 12% | Population Healthy Nuclei (%) [5]: 73% | Population Hoechst High Intensity Objects (%) [5]: 10% | Population Membrane Permeable-Phenotype (%) [5]: 25% | Population Mitochondria Different-Phenotype (%) [5]: 11% | Population Mitotic Cells (%) [5]: 75% | Population Normal (%) [5]: 89% | Population Pyknosed Nuclei (%) [5]: 14% | Population Tubulin-Different-Phenotype (%) [5]: 67% | Total Cell Count [5]: 669 | Population Apoptotic (%) [6]: 6% | Population Fragmented Nuclei (%) [6]: 14% | Population Healthy Nuclei (%) [6]: 79% | Population Hoechst High Intensity Objects (%) [6]: 3% | Population Membrane Permeable-Phenotype (%) [6]: 36% | Population Mitochondria Different-Phenotype (%) [6]: 10% | Population Mitotic Cells (%) [6]: 93% | Population Normal (%) [6]: 96% | Population Pyknosed Nuclei (%) [6]: 5% | Population Tubulin-Different-Phenotype (%) [6]: 89% | Total Cell Count [6]: 1891 | Population Apoptotic (%) [7]: 33% | Population Fragmented Nuclei (%) [7]: 15% | Population Healthy Nuclei (%) [7]: 75% | Population Hoechst High Intensity Objects (%) [7]: 9% | Population Membrane Permeable-Phenotype (%) [7]: 8% | Population Mitochondria Different-Phenotype (%) [7]: 4% | Population Mitotic Cells (%) [7]: 66% | Population Normal (%) [7]: 90% | Population Pyknosed Nuclei (%) [7]: 9% | Population Tubulin-Different-Phenotype (%) [7]: 10% | Total Cell Count [7]: 551 | Population Apoptotic (%) [8]: 7% | Population Fragmented Nuclei (%) [8]: 25% | Population Healthy Nuclei (%) [8]: 72% | Population Hoechst High Intensity Objects (%) [8]: 2% | Population Membrane Permeable-Phenotype (%) [8]: 7% | Population Mitochondria Different-Phenotype (%) [8]: 2% | Population Mitotic Cells (%) [8]: 92% | Population Normal (%) [8]: 97% | Population Pyknosed Nuclei (%) [8]: 1% | Population Tubulin-Different-Phenotype (%) [8]: 13% | Total Cell Count [8]: 3041
